Organism: Homo sapiens
Test: Inhibitory activity of Ca-ionophore-A23187-induced Leukotriene B4 (LTB4) release in human polymorphonuclear leukocytes
Type: functional
Conditions: not given
Outline: (§1)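 Human PMNs isolated from heparinized blood of healthy, medication-free donors (dextran sedimentation, Ficoll–Paque). DMSO stocks diluted into Ca/Mg-free Dulbecco's PBS. Cells (2.5 × 10^6/mL, PBS with Ca2+/Mg2+) preincubated with compound 15 min at 28 °C with shaking, then stimulated 10 min with A23187 (2.5 μM final). Stopped with EGTA (10 mM final), centrifuged, supernatant LTB4 measured by RIA.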

Row | IC50 [nM] | Structure (SMILES) | Inhibition [%]
1 | 8 | c1ccc(C(CC2CCCCC2)Nc2nc3ccccc3o2)cc1 (stereo in doubt; 26a) | 
2 | 20 | Fc1ccc(CC(Nc2nc3cc(Cl)ccc3o2)c2ccccn2)cc1 (stereo in doubt; 59a) | 
3 | 340 | c1ccc(C(CC2CCCCC2)Nc2nc3ccccc3o2)cc1 (stereo in doubt; 26c) | 
4 |  | CN1CCN(CC(Nc2nc3cc(Cl)ccc3o2)c2ccccc2)CC1 (configuration not stated) | 21
5 | 320 | Fc1ccc(CC(Nc2nc3cc(Cl)ccc3o2)c2ccccn2)cc1 (stereo in doubt; 59c) | 
6 | 6 | c1ccc(C(CC2CCCCC2)Nc2nc3ccccc3o2)cc1 (stereo in doubt; 26b) | 

Same assay, conditions: Homo sapiens

Row | IC50 [nM] | Structure (SMILES)
7 | 16 | O=[N+]([O-])c1ccc2oc(NC(Cc3ccc(F)cc3)c3ccccn3)nc2c1 (configuration not stated)
8 | 1500 | CCOC(=O)[C@@H](Cc1ccccc1)Nc1nc2ccccc2o1
9 | 300 | Cc1cccc(C(CC2CCCCC2)Nc2nc3ccccc3o2)c1 (configuration not stated)
10 | 16 | CCOC(=O)C(Cc1csc(C)n1)Nc1nc2cc(C(C)C)ccc2o1 (configuration not stated)
11 | 170 | Fc1ccc(C(CC2CCCCC2)Nc2nc3ccccc3o2)cc1 (configuration not stated)
12 | 200 | CCOC(=O)C(Cc1ccc(Cl)cc1)Nc1nc2ccccc2s1 (configuration not stated)
13 | 30 | Fc1ccc(CC(Nc2nc3cc(F)c(F)cc3o2)c2ccccn2)cc1 (configuration not stated)
14 | 48 | Clc1ccc2oc(NC(CN3CCSCC3)c3ccccc3)nc2c1 (configuration not stated)
15 | 150 | O=C(O)c1ccc2oc(NC(CC3CCCCC3)c3ccccc3)nc2c1 (configuration not stated)
16 | 330 | CCOC(=O)C(Cc1ccc(Cl)cc1)Nc1nc2ccc(C(C)C)cc2s1 (configuration not stated)
17 | 21 | Fc1ccc(CC(Nc2nc3cc(F)ccc3o2)c2ccccn2)cc1 (configuration not stated)
18 | 100 | COC(=O)[C@@H](CC1CCCCC1)Nc1nc2ccccc2o1
19 | 14 | COc1ccc(CC(Nc2nc3cc([N+](=O)[O-])ccc3o2)c2ccccn2)cc1 (configuration not stated)
20 | 360 | CCOC(=O)C(Cc1ccccc1)Nc1nc2ccccc2s1 (configuration not stated)
21 | 520 | CCOC(=O)C(CCc1ccccc1)Nc1nc2ccccc2s1 (configuration not stated)
22 | 27 | CCOC(=O)c1ccc2oc(NC(Cc3ccc(F)cc3)c3ccccn3)nc2c1 (configuration not stated)
23 | 550 | COc1ccc(C(CC2CCCCC2)Nc2nc3ccccc3o2)cc1 (configuration not stated)
24 | 150 | CCOC(=O)[C@H](Cc1ccccc1)Nc1nc2ccccc2o1
25 | 180 | CCCCc1ccc2nc(NC(Cc3ccc(Cl)cc3)C(=O)OCC)sc2c1 (configuration not stated)
26 | 29 | Cc1nc(CC(Nc2nc3cc(C(C)C)ccc3o2)c2ccccn2)cs1 (configuration not stated)
27 | 45 | CCOC(=O)c1ccc2oc(NC(CC3CCCCC3)c3ccccc3)nc2c1 (configuration not stated)

Row | IC50 [nM] | Structure (SMILES)
28 | 20 | Cc1ccc2oc(NC(CC3CCCCC3)c3cccnc3)nc2c1 (configuration not stated)
29 | 12 | CCOC(=O)C(Cc1ccccc1)Nc1nc2cc(CC)ccc2s1 (configuration not stated)
30 | 170 | CCCOCC(Cc1ccc(F)cc1)Nc1nc2cc(C(C)C)ccc2o1 (configuration not stated)
31 | 11 | COc1ccc2oc(NC(Cc3ccc(F)cc3)c3ccccn3)nc2c1 (configuration not stated)
32 | 80 | Clc1ccccc1C(CC1CCCCC1)Nc1nc2ccccc2o1 (configuration not stated)
33 | 330 | CCOC(=O)C(Cc1ccc(F)cc1)Nc1nc2ccccc2s1 (configuration not stated)
34 | 440 | Cc1noc(C(Cc2ccc(F)cc2)Nc2nc3cc(C(C)C)ccc3o2)n1 (configuration not stated)
35 | 15 | N#Cc1ccc2oc(NC(CC3CCCCC3)c3ccccc3)nc2c1 (configuration not stated)
36 | 17 | COCC(Cc1ccc(F)cc1)Nc1nc2cc(C(C)C)ccc2o1 (configuration not stated)
37 | 220 | CCOC(=O)C(Cc1ccccc1)Nc1nc2ccc(C(C)C)cc2o1 (configuration not stated)
38 | 12 | CC(C)c1ccc2oc(NC(Cc3ccc(F)cc3)c3ccccn3)nc2c1 (configuration not stated)
39 | 51 | c1ccc(CC(Nc2nc3ccccc3o2)c2ccccc2)cc1 (configuration not stated)
40 | 23 | Clc1ccc2oc(NC(Cc3ccccc3)c3ccccc3)nc2c1 (configuration not stated)
41 | 29 | CC(C)c1ccc2oc(NC(Cc3ccc(Cl)cc3)c3ccccn3)nc2c1 (configuration not stated)
42 | 52 | CC(C)c1ccc2oc(NC(CN3CCOCC3)c3ccccc3)nc2c1 (configuration not stated)
43 | 72 | CNC(=O)C(CC1CCCCC1)Nc1nc2cc(C)ccc2o1 (configuration not stated)
44 | 1200 | CC(C)c1ccc2oc(N[C@H](CN3CCCCC3)c3ccccc3)nc2c1
45 | 8 | Fc1ccc(CC(Nc2nc3cc(C(F)(F)F)ccc3o2)c2ccccn2)cc1 (configuration not stated)
46 | 40 | Cc1ccc2oc(N[C@H](CC3CCCCC3)c3ccccn3)nc2c1
47 | 170 | CN(C)C(=O)c1ccc2oc(NC(CC3CCCCC3)c3ccccc3)nc2c1 (configuration not stated)
48 | 78 | CC(=O)Nc1ccc2oc(NC(CC3CCCCC3)c3ccccc3)nc2c1 (configuration not stated)

Row | IC50 [nM] | Structure (SMILES)
49 | 6 | CC(C)c1ccc2oc(NC(CC3CCCCC3)c3ccccc3)nc2c1 (configuration not stated)
50 | 1000 | CCOC(=O)C(Cc1ccccc1)N(C)c1nc2ccccc2s1 (configuration not stated)
51 | 160 | CS(=O)(=O)Nc1ccc2oc(NC(CC3CCCCC3)c3ccccc3)nc2c1 (configuration not stated)
52 | 190 | Cc1ccc2oc(NC(CC3CCCCC3)c3ccncc3)nc2c1 (configuration not stated)
53 | 41 | CCOCC(Cc1ccc(F)cc1)Nc1nc2cc(C(C)C)ccc2o1 (configuration not stated)
54 | 50 | CN(C)S(=O)(=O)c1ccc2oc(NC(Cc3ccc(F)cc3)c3ccccn3)nc2c1 (configuration not stated)
55 | 5 | COC(=O)[C@H](CC1CCCCC1)Nc1nc2ccccc2o1
56 | 240 | CCOC(=O)C(Cc1ccccc1)Nc1nc2ccc(CC)cc2s1 (configuration not stated)
57 | 4 | Cc1ccc2oc(NC(CC3CCCCC3)c3ccccn3)nc2c1 (configuration not stated)
58 | 100 | CC(C)c1ccc2oc(N[C@@H](CN3CCCCC3)c3ccccc3)nc2c1
59 | 350 | CC(=O)C(Cc1ccccc1)Nc1nc2ccc(C(C)C)cc2o1 (configuration not stated)
60 | 0.5 | CCOC(=O)C(Cc1ccccc1)Nc1nc2cc(C(C)C)ccc2o1 (configuration not stated)
61 | 150 | CCOC(=O)C(Cc1ccc(Br)cc1)Nc1nc2ccccc2s1 (configuration not stated)
62 | 1 | Cc1ccc2oc(N[C@@H](CC3CCCCC3)c3ccccn3)nc2c1 [ONTAZOLAST]
63 | 5 | CC(C)c1ccc2oc(NC(Cc3cccc(Cl)c3)c3ccccn3)nc2c1 (configuration not stated)
64 | 13 | CSCC(Cc1ccccc1)Nc1nc2cc(C(C)C)ccc2o1 (configuration not stated)
65 | 230 | CCOC(=O)[C@H](Cc1ccccc1)Nc1nc2ccccc2s1
66 | 9 | COc1ccc2oc(NC(Cc3ccccc3)c3ccccc3)nc2c1 (configuration not stated)
67 | 170 | c1ccc(CC(Nc2nc3ccccc3s2)c2ccccc2)cc1 (configuration not stated)
68 | 230 | CCOC(=O)C(Cc1ccc(Cl)cc1)Nc1nc2ccc(OC)cc2s1 (configuration not stated)

Organism: Homo sapiens
Test: Inhibitory activity of Ca-ionophore-A23187-induced Leukotriene B4 (LTB4) release in human polymorphonuclear leukocytes at the dose of 3 micro M concentration
Type: functional
Conditions: not given
Outline: as §1

Row | Structure (SMILES) | Inhibition [%]
69 | O=C(O)C(Cc1ccccc1)Nc1nc2ccccc2s1 (configuration not stated) | -19
70 | O=S1(=O)CCN(CC(Nc2nc3cc(Cl)ccc3o2)c2ccccc2)CC1 (configuration not stated) | 46
71 | O=[N+]([O-])c1ccc2oc(NC(Cc3ccc(O)cc3)c3ccccn3)nc2c1 (configuration not stated) | 27
72 | CCOC(=O)C(Nc1nc2ccccc2s1)c1ccccc1 (configuration not stated) | 61
73 | NC(=O)c1ccc2oc(NC(CC3CCCCC3)c3ccccc3)nc2c1 (configuration not stated) | 35
74 | CCOC(=O)C(Cc1ccccc1)Cc1nc2ccccc2s1 (configuration not stated) | 56

Same assay, conditions: in the assay text read “0.3 micro M” for “3 micro M”

Row | Structure (SMILES) | Inhibition [%]
75 | OCc1ccc2oc(NC(CC3CCCCC3)c3ccccc3)nc2c1 (configuration not stated) | 41

Organism: Homo sapiens
Test: Inhibitory activity of Ca-ionophore-A23187-induced Leukotriene B4 (LTB4) release in human polymorphonuclear leukocytes at the dose of 1 micro M concentration
Type: functional
Conditions: not given
Outline: as §1

Row | Structure (SMILES) | Inhibition [%]
76 | CCOC(=O)C(Cc1c[nH]cn1)Nc1nc2cc(C(C)C)ccc2o1 (configuration not stated) | 26
77 | CCOC(=O)C(Cc1cncn1CC)Nc1nc2cc(C(C)C)ccc2o1 (configuration not stated) | 59

Reference: ChEMBL document CHEMBL1127687, “Benzoxazolamines and benzothiazolamines: potent, enantioselective inhibitors of leukotriene biosynthesis with a novel mechanism of action” (J Med Chem, 1994)
